Published values pooled from the literature.
Protocols differ between the studies behind these lines.
Target: Casein kinase II subunit alpha (CSNK2A1, Homo sapiens, UniProt P68400)

SMILES	assay	conditions	measurement	value
CN([C@@H]1CCc2c(CC(=O)O)c3ccccc3n2C1)S(=O)(=O)c1ccc(F)cc1	cell-free assay, competition with immobilised ligand	1 µM	remaining binding	82%
CC(C)(O)[C@H]1CC[C@H](Nc2ccc3ncc(-c4cccc(C(F)(F)F)c4)n3n2)CC1	enzyme activity, inhibitor	1 µM	remaining activity	61%
C[C@@H]1CN(c2cc(-c3n[nH]c4ccc(OC5(C)CC5)cc34)ncn2)C[C@H](C)O1	cell-free assay, competition with immobilised ligand	0.1 µM	remaining binding	66%
Cn1c2c(c3ccc(Cl)c(Cl)c31)C(C#N)C1(CCOCC1)NC2=O (stereo not shown)	thermal stability, DSF	10 µM	ΔTm	2.1 °C
CCN(CC)CCNC(=O)c1c(C)[nH]c(/C=C2\C(=O)Nc3ccc(F)cc32)c1C	enzyme activity, inhibitor	10 µM	inhibition	22%
O=C1NC(=O)c2cc(Nc3ccc(F)cc3)c(Nc3ccc(F)cc3)cc21	cell-free assay, inhibitor	0.5 µM	remaining signal	95.7%
Cc1ccc(Nc2nccc(N(C)c3ccc4c(C)n(C)nc4c3)n2)cc1S(N)(=O)=O	enzyme activity, inhibitor	0.3 µM	inhibition	-9%
Cn1c(=O)n(-c2ccc(C(C)(C)C#N)cc2)c2c3cc(-c4cnc5ccccc5c4)ccc3ncc21	enzyme activity, inhibitor	10 µM	remaining activity	79%
COc1cc(Nc2cnc(C#N)c(O[C@H](C)CN(C)C)n2)ncc1-c1cnn(C)c1	enzyme activity, inhibitor, radiometric	1 µM	remaining activity	110%
Cn1c2c(Cl)c(Cl)ccc2c2cc[nH]c(=O)c21	thermal stability, DSF	10 µM	ΔTm	1.3 °C
CN(c1ncccc1CNc1nc(Nc2ccc3c(c2)CC(=O)N3)ncc1C(F)(F)F)S(C)(=O)=O	enzyme activity, inhibitor	1 µM	inhibition	50.7%
O=C(N1CCS(=O)(=O)CC1)N1C[C@H](c2ccc(OC(F)(F)F)cc2)C[C@H](c2nc(C3CC3)no2)C1	cell-free assay, competition with immobilised ligand	1 µM	remaining binding	100%
Cc1ccc(C(=O)Nc2ccc(CN3CCN(C)CC3)c(C(F)(F)F)c2)cc1C#Cc1cnc2cccnn12	enzyme activity, inhibitor	23.5 nM	remaining activity	98%
O=C1CCc2cc(Nc3cc(OC4CCOCC4)c([N+](=O)[O-])cc3Cl)ccc2N1	cell-free assay, competition with immobilised ligand	1 µM	remaining binding	84%
Cn1c2c(Cl)c(Cl)ccc2c2cc(N)[nH]c(=O)c21	thermal stability, DSF	10 µM	ΔTm	2.8 °C
O=C1Nc2ccc(Cl)cc2C1=Cc1cc(Cl)c(O)c(Cl)c1	cell-free assay	0.5 µM	remaining signal	26.5%

SMILES	assay	conditions	measurement	value
CC(C)(C)c1nc(-c2cccc(NS(=O)(=O)c3c(F)cccc3F)c2F)c(-c2ccnc(N)n2)s1	enzyme activity, inhibitor, radiometric	1 µM	remaining activity	85%
C[C@@H]1CN(c2cc(-c3nn(C)c4ccc(OC5(C)CC5)cc34)ncn2)C[C@H](C)O1	cell-free assay, competition with immobilised ligand	1 µM	remaining binding	76%
Cc1cc(NC(=O)c2cccc3cc(-c4cccc5[nH]nc(N)c45)ccc23)ccc1F	enzyme activity, inhibitor	0.1 µM	activity vs control	109%
CCN(CC)c1ccc(C2=NNC(=O)CC2C)cc1[N+](=O)[O-] (stereo not shown)	enzyme activity, inhibitor	10 µM	remaining activity	96%
Nc1ncnc2occ(-c3ccc(NC(=O)Nc4cc(C(F)(F)F)ccc4F)cc3)c12	enzyme activity, inhibitor	20 µM	remaining activity	63%
Cn1c2c(c3ccccc31)C(C#N)C(C)(C)NC2=O (stereo not shown)	thermal stability, DSF	10 µM	ΔTm	0.8 °C
CN([C@@H]1CCc2c(CC(=O)O)c3cc(S(C)(=O)=O)ccc3n2C1)S(=O)(=O)c1ccc(F)cc1	cell-free assay, competition with immobilised ligand	1 µM	remaining binding	91%
Cn1c2c(c3ccc(Cl)c(Cl)c31)C(C#N)C1(CCN(C(=O)OC(C)(C)C)CC1)NC2=O (racemic)	thermal stability, DSF	10 µM	ΔTm	-0.1 °C
CC(C)(C)C(=O)c1sc(NC2CCCCC2)nc1N	enzyme activity, inhibitor	10 µM	remaining activity	118%
COc1cc(/C=C/C(=O)CC(=O)/C=C/c2ccc(O)c(OC)c2)ccc1O	enzyme activity, inhibitor	1 µM	activity vs control	106%
Cn1cc(Cl)c2c(Oc3c(F)cc(Nc4cc(Cl)nc(N)n4)cc3F)ccnc21	cell-free assay, competition with immobilised ligand	0.1 µM	remaining binding	98%
C#Cc1cccc(Nc2ncnc3cc(OCCOC)c(OCCOC)cc23)c1	cell-free assay	0.5 µM	remaining signal	78.9%
O=C(Nc1cnn(-c2csc(C(=O)NC3COC3)c2)c1)Nc1c(F)cccc1Cl	enzyme activity, inhibitor	5 µM	remaining activity	90.5%
COc1cc2ncnc(Nc3ccc(Oc4ccccc4)c(C)c3C)c2cc1OC	enzyme activity, inhibitor	1 µM	inhibition	5%
Nc1cnc(N2CCc3cc(S(=O)(=O)Nc4c(F)cc(Cl)cc4F)cc(N4CCCC4=O)c32)nc1	cell-free assay, competition with immobilised ligand	1 µM	remaining binding	100%
